This is an account of results in ChEMBL document CHEMBL1687915, “Synthesis and biological evaluation of analogues of AKT (protein kinase B) inhibitor-IV” (J Med Chem, 2011).

As a reminder, the IC50 is the midpoint of a concentration-inhibition curve.

Active and inactive are the calls of the source. The calls are words filed in the database; no cut-off is given here.

A short description of assay [1]: Antiproliferative activity against human 786-O cells. Format: functional, cell-based. Particulars: 786-0.
For assay [2], the system named is Mycolicibacterium fortuitum. As to the kind of experiment: Antibacterial activity against 0.5 uM compound pretreated Mycobacterium fortuitum infected in human HeLa cells assessed as inhibition of bacterial replication. Format: functional, organism-based. Put shortly:
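HeLa cells seeded at 5×10^5/well in EMEM with 10% FBS overnight, 37 °C, 5% CO₂. Washed free of antibiotics, then infected with washed M. fortuitum in uptake buffer at MOI 5 for 24 h. After a warm DMEM wash, compound added at 0.5 μM in HeLa medium, with Triton X-100 (1%) and 0.1% DMSO controls. After 24 h more, cells lysed and plated for CFU on 7H11 agar. At least triplicate.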

Assay [3] in a line: Cytotoxicity in human NHBE cells assessed as luciferase activity after 40 hrs by CellTiter-Glo luminescent cell viability assay. In kind it is cell-based. Put shortly: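 NHBE cells (passage 2, 2×10⁴ cells/cm²) grown on collagen-coated Transwell inserts, submerged for 5–7 days, then at air-liquid interface for a further 28 days (35 days total). Exposed to compound over a dose range, then viability read after 40 h as cellular ATP by CellTiter-Glo firefly luciferase. Triplicate or more.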
Background: In ATP-based viability assays light output follows the ATP content of the culture.

Assay [4] can be described thus: Antiviral activity against Parainfluenza virus 5 expressing renilla luciferase infected in HeLa cells assessed as inhibition viral replication by luciferase based reporter gene assay. In kind it is functional, cell-based. The gist of the method:
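HeLa cells infected with 1 MOI of recombinant PIV5 carrying renilla luciferase between the HN and L genes, then incubated with compound. Cells harvested 1 day post infection and assayed for renilla luciferase. Screened first as singletons at 1 μM, then at 0.5 μM. IC50 taken from dose-response curves, at least triplicate.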
For orientation: In a reporter assay the amount or activity of a reporter protein is the signal.

Assay [5] is described as follows: Inhibition of AKT -mediated FOXO1a nuclear export in human 786-O cells. Format: cell-based.
In another assay the test system is HeLa. As to the kind of experiment: Cytotoxicity in human HeLa cells assessed as luciferase activity after 24 hrs by CellTiter-Glo luminescent cell viability assay. In kind it is functional, cell-based. Put shortly:
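Viability of HeLa cells measured after 24 h of compound exposure by cellular ATP (firefly luciferase, CellTiter-Glo) over a dose-response range. IC50 derived from the curves, triplicate or more.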

[6] abbreviates: Homo sapiens, NHBE, 40 h, read-out: IC50.
Where [7] appears, read: Mammalian orthorubulavirus 5, HeLa, read-out: IC50.
The mark [8] stands for this setting: Homo sapiens, HeLa, 24 h, read-out: IC50.

As to `CC[n+]1c(/C=C/N(C)c2ccccc2)n(-c2ccccc2)c2ccc(-c3nc4ccccc4s3)cc21`, the IC50 in assay [1] is less than 1250 nM; in assay [3] (setting [6]), 3180 nM; in assay [3] (nhbe), “Dose-dependent effect”; in assay [4] (setting [7]) it was 520 nM; in assay [4] (hela), “Dose-dependent effect”; in assay [5], 625 nM. The IC50 is 670 nM with HeLa (setting [8]) and “Dose-dependent effect” in the assay on HeLa (hela). For the same compound, the result in assay [2] was inactive.

Turning to `CN(/C=C/c1n(-c2ccccc2)c2ccc(-c3nc4ccccc4s3)cc2[n+]1CCc1ccccc1)c1ccccc1.[I-]`, the outcome in assay [2] was inactive. Further, the IC50 was 5000 nM in assay [3] (setting [6]); “Dose-dependent effect” in assay [3] (nhbe); 590 nM in assay [4] (setting [7]); “Dose-dependent effect” in assay [4] (hela); 620 nM in the assay with HeLa (setting [8]); “Dose-dependent effect” with HeLa (hela).

As to `CCCCCCCCCCCC[n+]1c(/C=C/N(C)c2ccccc2)n(-c2ccccc2)c2ccc(-c3nc4ccccc4s3)cc21.[I-]`, in assay [2], the outcome was inactive. The IC50 in assay [3] (setting [6]) is greater than 5000 nM; in assay [3] (nhbe), “Dose-dependent effect”; in assay [4] (setting [7]), 250 nM; in assay [4] (hela), “Dose-dependent effect”; with HeLa (setting [8]), 440 nM; in the assay on HeLa (hela), “Dose-dependent effect”.

Consider `CCCCCC[n+]1c(/C=C/N(C)c2ccccc2)n(-c2ccccc2)c2ccc(-c3nc4ccccc4s3)cc21.[I-]`, for which the result in assay [2] was inactive. In addition, the IC50 in assay [3] (setting [6]) is greater than 5000 nM; in assay [3] (nhbe), “Dose-dependent effect”; in assay [4] (setting [7]), 410 nM; in assay [4] (hela), “Dose-dependent effect”; in the assay with HeLa (setting [8]), 420 nM; with HeLa (hela) it was “Dose-dependent effect”.
